Measurements taken from ChEMBL document CHEMBL1124441, “Synthesis of congeners and prodrugs. 3. Water-soluble prodrugs of taxol with potent antitumor activity” (1989).

How the values were obtained:
B16 [1] = assay: Difference in body weight in grams between test and control animals at a dose of 5 mg/kg intraperitoneally; assay type: functional, Mus musculus; details: route intraperitoneal
Summary of the method: (§1)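 B16 melanoma system: 10⁶ tumor cells inoculated ip on day 0. Drug given ip once daily for 9 days (Q01Dx09) starting day 1, dose as mg/kg body weight per injection. Read-out is the body-weight difference in grams, treated minus control animals. Early deaths, taken as toxicity, are scored on day 4.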

B16 [2] = assay: Antitumor activity in B16 Melanoma system animals is indicated by survivors on day 4 at a dose of 10 mg/kg intraperitoneally; assay type: functional, Mus musculus; set-up: reference not given here; details: route intraperitoneal
Summary of the method: (§2)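 B16 melanoma, 10^6 cells inoculated ip on day 0. Ip treatment started day 1, schedule Q01Dx09 (one dose daily for 9 days). The score is live animals on day 4 over total animals; early deaths are taken as drug toxicity.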

B16 [3] = assay: Antitumor activity in B16 Melanoma system animals is indicated by survivors on day 4 at a dose of 2.5 mg/kg intraperitoneally; assay type: functional, Mus musculus; set-up: reference not given here; details: route intraperitoneal; summary of the method: as §2
B16 [4] = assay: Antitumor activity in B16 Melanoma system animals is indicated by survivors on day 4 at a dose of 20 mg/kg intraperitoneally; assay type: functional, Mus musculus; set-up: reference not given here; details: route intraperitoneal; summary of the method: as §2
B16 [5] = assay: Antitumor activity in B16 Melanoma system animals is indicated by survivors on day 4 at a dose of 40 mg/kg intraperitoneally; assay type: functional, Mus musculus; details: route intraperitoneal; summary of the method: as §2
B16 [6] = assay: Difference in body weight in grams between test and control animals at a dose of 2.5 mg/kg intraperitoneally; assay type: functional, Mus musculus; details: route intraperitoneal; summary of the method: as §1
B16 [7] = assay: Difference in body weight in grams between test and control animals at a dose of 20 mg/kg intraperitoneally; assay type: functional, Mus musculus; details: route intraperitoneal; summary of the method: as §1
B16 [8] = assay: Difference in body weight in grams between test and control animals at a dose of 40 mg/kg intraperitoneally; assay type: functional, Mus musculus; details: route intraperitoneal; summary of the method: as §1
B16 [9] = assay: Percent of median lifetime of test animals divided by the median lifetime of control animals at a dose of 20 mg/kg intraperitoneally; assay type: functional, Mus musculus; details: route intraperitoneal
Summary of the method: (§3)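 B16 melanoma inoculated ip (10⁶ cells) on day 0. Daily ip treatment for 9 days (Q01Dx09) begins day 1, dosed per injection in mg/kg. %T/C is the median lifespan of treated animals divided by that of tumored untreated controls, ×100. Cures are animals alive on the last test day. Toxic deaths are assessed on day 4.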

B16 [10] = assay: Percent of median lifetime of test animals divided by the median lifetime of control animals at a dose of 40 mg/kg intraperitoneally; assay type: functional, Mus musculus; details: route intraperitoneal; summary of the method: as §3
B16 [11] = assay: Percent of median lifetime of test animals divided by the median lifetime of control animals at a dose of 5 mg/kg intraperitoneally; assay type: functional, Mus musculus; details: route intraperitoneal; summary of the method: as §3
B16 [12] = assay: Difference in body weight in grams between test and control animals at a dose of 10 mg/kg intraperitoneally; assay type: functional, Mus musculus; details: route intraperitoneal; summary of the method: as §1
B16 [13] = assay: Percent of median lifetime of test animals divided by the median lifetime of control animals at a dose of 2.5 mg/kg intraperitoneally; assay type: functional, Mus musculus; details: route intraperitoneal; summary of the method: as §3
B16 [14] = assay: Percent of median lifetime of test animals divided by the median lifetime of control animals at a dose of 10 mg/kg intraperitoneally; assay type: functional, Mus musculus; details: route intraperitoneal; summary of the method: as §3
B16 [15] = assay: Antitumor activity in B16 Melanoma system animals is indicated by survivors on day 4 at a dose of 5 mg/kg intraperitoneally; assay type: functional, Mus musculus; details: route intraperitoneal; summary of the method: as §2
B16 [16] = assay: Antitumor activity in B16 Melanoma system animals is indicated by survivors on day 4 at a dose of 1.25 mg/kg intraperitoneally; assay type: functional, Mus musculus; details: route intraperitoneal; summary of the method: as §2
B16 [17] = assay: Difference in body weight in grams between test and control animals at a dose of 1.25 mg/kg intraperitoneally; assay type: functional, Mus musculus; details: route intraperitoneal; summary of the method: as §1
B16 [18] = assay: Percent of median lifetime of test animals divided by the median lifetime of control animals at a dose of 1.25 mg/kg intraperitoneally; assay type: functional, Mus musculus; details: route intraperitoneal; summary of the method: as §3
B16 [19] = assay: Antitumor activity in B16 Melanoma system animals is indicated by survivors on day 4 intraperitoneally; details: Mus musculus, route intraperitoneal
B16 [20] = assay: Percent of median lifetime of test animals divided by the median lifetime of control animals at a dose of 40 mg/kg intraperitoneally; Toxic; assay type: functional, organism-based; set-up: dose 40 mg/kg; details: Mus musculus
Summary of the method: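 B16 melanoma, 10^6 cells ip on day 0, ip treatment from day 1, Q01Dx09 (single dose daily for 9 days). %T/C is median lifetime of treated over untreated tumored controls, times 100. Early deaths are assessed on day 4 for toxicity. Cures are animals alive on the last test day.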

Compound	Weight difference (B16 [1]) [g]	Activity (B16 [2])	Activity (B16 [3])	Activity (B16 [4])	Activity (B16 [5])	Weight difference (B16 [6]) [g]	Weight difference (B16 [7]) [g]	Weight difference (B16 [8]) [g]	T/C (B16 [9]) [%]	T/C (B16 [10]) [%]	T/C (B16 [11]) [%]	Weight difference (B16 [12]) [g]	T/C (B16 [13]) [%]	T/C (B16 [14]) [%]	Survivors on day 4 (B16 [15])	Activity (B16 [16])	Weight difference (B16 [17]) [g]	T/C (B16 [18]) [%]	Activity (B16 [19])	T/C (B16 [20])
CC(=O)OC1C(=O)[C@@]2(C)[C@H]([C@H](OC(=O)c3ccccc3)[C@]3(O)CC(OC(=O)C(OC(=O)CCC(=O)O)C(NC(=O)c4ccccc4)c4ccccc4)C(C)=C1C3(C)C)[C@]1(OC(C)=O)CO[C@@H]1C[C@@H]2O (stereo not given in full)	0.4	10	10	10	10	0	0	0	154	185	154	0.4	119	159	10					
CC(=O)OC1C(=O)[C@]2(C)C(O)C[C@H]3OC[C@@]3(OC(C)=O)[C@H]2[C@H](OC(=O)c2ccccc2)[C@]2(O)CC(OC(=O)[C@@H]3OC(=O)N(C(=O)c4ccccc4)[C@H]3c3ccccc3)C(C)=C1C2(C)C (stereo not given in full)	0	10	10			-0.3	-0.2		98		95	-0.1	88	100	10	10	-0.2	94	10	
CC(=O)OC1C(=O)[C@@]2(C)[C@H]([C@H](OC(=O)c3ccccc3)[C@]3(O)CC(OC(=O)C(OC(=O)CCC(=O)[O-])C(NC(=O)c4ccccc4)c4ccccc4)C(C)=C1C3(C)C)[C@]1(OC(C)=O)CO[C@@H]1C[C@@H]2O.[Na+] (stereo not given in full)	0	10	10	10	10	0.4	-0.2	0.6	201	218	166	0.6	159	183	10	10	0.1	111		
CC(=O)OC1C(=O)[C@@]2(C)[C@H]([C@H](OC(=O)c3ccccc3)[C@]3(O)CC(OC(=O)C(O)C(NC(=O)c4ccccc4)c4ccccc4)C(C)=C1C3(C)C)[C@]1(OC(C)=O)CO[C@@H]1C[C@@H]2O (stereo not given in full)	-0.2	10		10	10		0	-1.2	96		175	0		139	10					Toxic
